Experiments:
[1] = target: GABA-A receptor; anion channel; test: Displacement of [3H]Ro-151788 from GABA-A benzodiazepine receptor of bovine brain membranes; assay type: cell membranes, Bos taurus
Summary of the method: (§1)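 Washed bovine cerebral cortex membranes, with endogenous GABA removed by Triton X-100/37 °C washes, incubated with ~0.2 nM [3H]Ro15-1788 (Kd 0.60 nM) in 50 mM Tris-citrate pH 7.4 for 90 min at 0 °C, then filtered. Nonspecific binding defined with 10 μM diazepam. Screening at 10 μM; Ki from IC50 by Cheng–Prusoff; five determinations, mean ± SEM.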

Mus musculus [2] = test: (§2) Anticonvulsant activity against MES-induced hindlimb extension at 100 mg/kg dose; assay type: organism-based; parameters: dose 100 mg/kg; settings: in vivo
Summary of the method: (§3)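 Male Swiss-Webster mice (22–26 g) received drug in 1% CMC (10 mL/kg) 30 min before maximal electroshock through transcorneal electrodes (40 mA, 50 Hz, 0.2 s). The end point was tonic hindlimb extension, and lethality was also noted. The incidence of non-convulsing mice was analysed by χ² test.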

[3] = target: T1, GABA-A receptor; anion channel (Bos taurus) (UniProt P10063+P08220+P20237+P08219+P10064+P22300); test: Percentage inhibition of [3H]Ro-151788 binding to GABA-A benzodiazepine receptor in bovine brain membrane at 10 uM; assay type: cell membranes; summary of the method: as §1
Mus musculus [4] = test: Anticonvulsant activity against PTZ induced atacks at 100 mg/kg dose; assay type: functional
Mus musculus [5] = test: as §2; assay type: functional
Mus musculus [6] = test: Antianxiety activity was measured based on light/dark box thus calculated no of crosses of mice at 30 mg/kg dose; assay type: functional
Summary of the method: (§4)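 Male Swiss-Webster mice, 22–26 g, dosed orally with drug or 1% CMC vehicle (10 mL/kg), placed 30 min later in the centre of the lit side of a two-compartment light/dark box (60-W bulb 400 mm above the white floor). Time in the lit side and number of crossings counted over 5 min. Student's t-test.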

[7] = target: T1, GABA-A receptor; anion channel (Bos taurus); test: The GABA ratio (GR) = IC50 compound + 10 uM GABA, performed in five independent experiments was calculated for the compound.; assay type: protein-complex assay
Summary of the method: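 [3H]Ro15-1788 displacement from GABA-depleted bovine cortex membranes (0.2 nM ligand, 90 min, 0 °C, Tris-citrate pH 7.4). IC50 measured without and with 10 μM GABA and the ratio taken; five independent experiments.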

Mus musculus [8] = test: Muscle relaxant effect measured by rotarod test at 300 mg/Kg dose in mice; assay type: functional
Summary of the method: (§5)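 Motor coordination on the rota rod in male Swiss-Webster mice (22–26 g) after oral dosing in 1% CMC (10 mL/kg), tested 30 min post-dose. Student's t-test.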

Mus musculus [9] = test: (§6) Anticonvulsant activity against MES-induced hindlimb extension at 30 mg/kg dose; assay type: functional
Mus musculus [10] = test: Anticonvulsant activity against PTZ induced atacks at 30 mg/kg dose; assay type: functional
Mus musculus [11] = test: Antianxiety activity was measured based on light/dark box thus calculated % time in light of mice at 100 mg/kg dose; assay type: functional; summary of the method: as §4
Mus musculus [12] = test: Antianxiety activity was measured based on light/dark box thus calculated no of crosses of mice at 100 mg/kg dose; assay type: functional; summary of the method: as §4
Mus musculus [13] = test: Antianxiety activity was measured based on light/dark box thus calculated % time in light of mice at 30 mg/kg dose; assay type: functional; summary of the method: as §4
Mus musculus [14] = test: as §6; assay type: ADME, organism-based; parameters: dose 30 mg/kg; settings: in vivo; summary of the method: as §3
Mus musculus [15] = test: Muscle relaxant effect measured by rotarod test at 100 mg/Kg dose in mice; assay type: functional; summary of the method: as §5
Mus musculus [16] = test: The antianxiety activity for the compound at a dose of 1 mg/kg was evaluated as number of crosses by mice in the light/dark box experiment.; assay type: functional
Mus musculus [17] = test: The percentage time in light by the animals was calculated for the compound at a dose of 0.3 mg/kg in the light/dark box experiment.; assay type: functional
Mus musculus [18] = test: Muscle relaxant effect measured by rotarod test at 1 mg/Kg dose in mice; assay type: functional
Mus musculus [19] = test: The percentage time in light by the animals was calculated for the compound at a dose of 3 mg/kg in the light/dark box experiment.; assay type: functional
Mus musculus [20] = test: Muscle relaxant effect measured by rotarod test at 0.3 mg/Kg dose in mice; assay type: functional
Mus musculus [21] = test: The percentage time in light by the animals was calculated for the compound at a dose of 1 mg/kg in the light/dark box experiment*** indicates P<0.001.; assay type: functional
Mus musculus [22] = test: The antianxiety activity for the compound at a dose of 0.3 mg/kg was evaluated as number of crosses by mice in the light/dark box experiment. p<0.05; assay type: functional
Mus musculus [23] = test: Muscle relaxant effect measured by rotarod test at 0.1 mg/Kg dose in mice; assay type: functional
Mus musculus [24] = test: Muscle relaxant effect measured by rotarod test at 3 mg/Kg dose in mice; assay type: functional
Mus musculus [25] = test: The antianxiety activity for the compound at a dose of 3 mg/kg was evaluated as number of crosses by mice in the light/dark box experiment.; assay type: functional
Mus musculus [26] = test: Antianxiety activity was measured based on light/dark box thus calculated no of crosses of mice at 100 mg/kg dose Flumazenil and 1 mg/kg Diazepam; assay type: functional
Mus musculus [27] = test: Muscle relaxant effect measured by rotarod test at 100 mg/kg dose Flumazenil and 0.3 mg/kg Diazepam; assay type: functional
Mus musculus [28] = test: Anticonvulsant activity against PTZ induced atacks at 100 mg/kg dose Flumazenil and 0.3 mg/kg Diazepam; assay type: functional
Summary of the method: (§7)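 Male Swiss-Webster mice (22–26 g) received drug in 1% CMC (10 mL/kg) 30 min before the test, or flumazenil 40 min before. Pentylenetetrazole was then given at 75 mg/kg sc, and generalized tonic-clonic seizures were scored over the following 30 min. The incidence of non-convulsing mice was analysed by χ² test.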

Mus musculus [29] = test: Antianxiety activity was measured based on light/dark box thus calculated % time in light of mice at 100 mg/kg dose Flumazenil and 1 mg/kg Diazepam; assay type: functional
Mus musculus [30] = test: Anticonvulsant activity against PTZ induced attacks at 30 mg/kg dose 13d and 100 mg/kg Flumazenil; assay type: functional; summary of the method: as §7
Mus musculus [31] = test: Muscle relaxant effect measured by rotarod test at 30 mg/kg dose 13d and 100 mg/kg Flumazenil; assay type: functional

CCOC(=O)c1cnn2c1n[n+]([O-])c1ccc(Cl)cc12
Ki [1]: 35 nM
Lethality (Mus musculus [2]): 0%
inhibition [3]: 99.8%
Atttacks (Mus musculus [4]): 28.1%
Extension (Mus musculus [5]): 0%
No. of crosses (Mus musculus [6]): 19.1
GR [7]: 1.91
No. of falls (Mus musculus [8]): 0.33
Extension (Mus musculus [9]): 0%
Atttacks (Mus musculus [10]): 15%
Time in flight (Mus musculus [11]): 124.6%
No. of crosses (Mus musculus [12]): 15.2
Time in flight (Mus musculus [13]): 106.2%
Lethality (Mus musculus [14]): 22.2%
No. of falls (Mus musculus [15]): 0.5

C/C(=N\C(=O)c1cnn2c1n[n+]([O-])c1ccc(Cl)cc12)N(C)C
inhibition [3]: 58.5%

Nc1cnn2c1n[n+]([O-])c1ccc(Cl)cc12
inhibition [3]: 33.9%

Cn1cnc(-c2cnn3c2n[n+]([O-])c2ccc(Cl)cc23)n1
inhibition [3]: 0%

CN1C(=O)CN=C(c2ccccc2)c2cc(Cl)ccc21
GR [7]: 1.5

CN1C(=O)CN=C(c2ccccc2)c2cc(Cl)ccc21 [DIAZEPAM]
No. of crosses (Mus musculus [16]): 28.5
Time in light (Mus musculus [17]): 95.5%
No. of falls (Mus musculus [18]): 0.73
Time in light (Mus musculus [19]): 211.1%
No. of falls (Mus musculus [20]): 0.56
Time in light (Mus musculus [21]): 144.9%
No. of crosses (Mus musculus [22]): 22
No. of falls (Mus musculus [23]): 0.23
No. of falls (Mus musculus [24]): 1.4
No. of crosses (Mus musculus [25]): 16.5

CCOC(=O)c1ncn2c1CN(C)C(=O)c1cc(F)ccc1-2.CN1C(=O)CN=C(c2ccccc2)c2cc(Cl)ccc21
No. of crosses (Mus musculus [26]): 18.6
No. of falls (Mus musculus [27]): 0.46
Atttacks (Mus musculus [28]): 14.2%
Time in flight (Mus musculus [29]): 104.1%

[O-][n+]1nc2c(-c3nc[nH]n3)cnn2c2cc(Cl)ccc21
inhibition [3]: 44.4%

Cc1n[nH]c(-c2cnn3c2n[n+]([O-])c2ccc(Cl)cc23)n1
inhibition [3]: 15.2%

CN(C)/C=N/C(=O)c1cnn2c1n[n+]([O-])c1ccc(Cl)cc12
inhibition [3]: 48.9%

CCOC(=O)c1ncn2c1CN(C)C(=O)c1cc(F)ccc1-2.[O-][n+]1nc2c(-c3ccsc3)cnn2c2cc(Cl)ccc21
Attacks (Mus musculus [30]): 36.4%
No. of falls (Mus musculus [31]): 0.64
